Results on 84 variants are retold here after the RNAGym collection of RNA variant scans (doi:10.1126/science.aae0568).

Variants at the floor of the assay were thinned out.

First the molecules themselves.
B1: tRNA (parent)
chain: GUUCCGUUGGCGUAAUGGUAACGCGUCUCCCUCCUAAGGAGAAGACUGCGGGUUCGAGUCCCGUACGGAACG

In the series the parent is B1. In words: yeast fitness relative to wild type (ratio to wild type); higher = fitter; tRNA-Arg(CCU), competitive growth, 37 C, YPD. The essentials: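 Genotype frequency changes were the basis for Darwinian fitness relative to wild type. The frequencies came from 100-nucleotide paired-end sequencing of gene amplicons from the start population and each end population of pooled yeast strains with tRNA-Arg(CCU) gene variants at the native locus. Competition ran in YPD at 37°C for 24 hours in six replicates, genotypes needed ≥ 100 starting reads, and estimates < 0.5 were set to 0.5.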
For the variant C11U C24A A42G A57U U64A A69U, the yeast fitness came to 0.505.

Turning to C11G A37U, the yeast fitness is no more than 0.5.

Take C11U A14G A65U G68A: the yeast fitness came to 0.617.

With C11U C30G U35A C46U G51A G56A, the yeast fitness was no more than 0.5.

For C11U A42G G51U A57U, the yeast fitness was no more than 0.5.

Consider C11U A36U A70U, for which the yeast fitness came out at 0.694.

Take C11G A15C G38C C49G: the yeast fitness was no more than 0.5.

For C11G U47A G52A G58C G63C C66G, the yeast fitness is 0.664.

Regarding C11G C49A G67C, the yeast fitness was no more than 0.5.

For C11G U32A C33G C34A A57C, the yeast fitness is no more than 0.5.

As to C11G G18A G23A C60G, the yeast fitness is no more than 0.5.

Take C11U A36C G68C: the yeast fitness was no more than 0.5.

In the case of C11G C27G A42C A45C, the yeast fitness is no more than 0.5.

As for C11U C46G G51A C55U G63U, the yeast fitness was no more than 0.5.

In the case of C11U A15U A21C C24G C29U A42C U59G G67U, the yeast fitness was no more than 0.5.

For the variant C11G C24U U35A, the yeast fitness is 0.622.

In the case of C11U A15U C46U, the yeast fitness turned out to be 0.741.

As to C11U A21G C29G C61G, the yeast fitness is no more than 0.5.

With C11U C29G, the yeast fitness was determined as 0.687.

C11U C29U: the yeast fitness worked out at 0.738.

With C11U A14G G23A, the yeast fitness was 0.504.

Regarding C11G C46A, the yeast fitness amounted to 0.576.

C11G C46G: the yeast fitness worked out at 0.75.

Consider C11U A45U G58U, for which the yeast fitness worked out at 0.562.

Take C11U C46U A65U A69U: the yeast fitness worked out at 0.54.

As to C11G G58A A70G, the yeast fitness turned out to be 0.659.

Take C11U G44A G50A C66G: the yeast fitness was 0.511.

As to C11U A45G G52A, the yeast fitness stood at 0.63.

As to C11U A45G G52C, the yeast fitness was no more than 0.5.

Take C11G U26A: the yeast fitness turned out to be 0.583.

Consider C11G G41C C55U G58A, for which the yeast fitness is no more than 0.5.

Consider C11U C31G A70U, for which the yeast fitness was 0.598.

Regarding C11G U32G U54A U59A G67A, the yeast fitness is no more than 0.5.

Regarding C11U A20C C29G, the yeast fitness is 0.568.

For C11U C31U U35C A69U, the yeast fitness was no more than 0.5.

Consider C11G C24G C27A U28C G67A, for which the yeast fitness was no more than 0.5.

As to C11G U28A A65U A69U, the yeast fitness was no more than 0.5.

Take C11G C30U A37C C46U: the yeast fitness was determined as 0.664.

C11U C24G C33A A40C C66U: the yeast fitness worked out at 0.743.

As for C11U C49A A57C, the yeast fitness is no more than 0.5.

As to C11G G25A G56A C60A C62U G68C, the yeast fitness was no more than 0.5.

Turning to C11G C24U A45C C55U, the yeast fitness is no more than 0.5.

In the case of C11G G39C, the yeast fitness came out at 0.6.

For the variant C11U G41A C60G A65G, the yeast fitness was 0.624.

As for C11G C27G C66U, the yeast fitness was no more than 0.5.

Turning to C11U G39A, the yeast fitness is 0.947.

Turning to C11U G39U, the yeast fitness was 0.835.

As for C11U G18C A40C G63A, the yeast fitness is no more than 0.5.

Turning to C11U G63A, the yeast fitness is 0.903.

For the variant C11U A43C C66U, the yeast fitness came to 0.699.

For the variant C11U C46G C61U, the yeast fitness came out at 0.596.

With C11G C29U A36C A42G C46G, the yeast fitness is no more than 0.5.

For the variant C11U C27G A43C A57U, the yeast fitness is 0.696.

Take C11U A45U C61G A65C: the yeast fitness was no more than 0.5.

As for C11G C29G G38A G44A C46U C62A, the yeast fitness is no more than 0.5.

As to C11G A15C C46G U59A, the yeast fitness was no more than 0.5.

Turning to C11U C24A G68C, the yeast fitness was no more than 0.5.

C11G A21C G56A: the yeast fitness is no more than 0.5.

For C11G A21G C31G, the yeast fitness was no more than 0.5.

As to C11U C31U C61U A69U, the yeast fitness was no more than 0.5.

For C11U C31U U64A A70G, the yeast fitness was no more than 0.5.

On to C11G U35A C66U, for which the yeast fitness came out at 0.51.

Regarding C11G G12A C60U A70G, the yeast fitness is no more than 0.5.

Regarding C11U A40G U47G, the yeast fitness was no more than 0.5.

Consider C11G C49U C61A, for which the yeast fitness worked out at 0.582.

For C11U A20U U26C, the yeast fitness was no more than 0.5.

With C11U C27U C31A A42G C49G G51A G68C, the yeast fitness is no more than 0.5.

Regarding C11G G12A C27U A43G, the yeast fitness was no more than 0.5.

For the variant C11G G12A C24A C30G G44C C61G, the yeast fitness is no more than 0.5.

Take C11G U35A C62A C66G: the yeast fitness is no more than 0.5.

Regarding C11U C22A A40U C46U C61U, the yeast fitness was no more than 0.5.

On to C11U A42G C62G A69U, for which the yeast fitness is no more than 0.5.

For C11G C31U G41C, the yeast fitness was no more than 0.5.

With C11U G58C C61U, the yeast fitness is 0.65.

For the variant C11G C27U C33U A65C G67A, the yeast fitness was no more than 0.5.

Consider C11G A21U A42U, for which the yeast fitness is no more than 0.5.

In the case of C11U A21C A36G, the yeast fitness is no more than 0.5.

Take C11U C30U C66A: the yeast fitness was no more than 0.5.

As to C11U C22G C62U G68C, the yeast fitness turned out to be 0.542.

With C11U G12A C31U, the yeast fitness came out at 0.532.

On to C11G U32A A37C G39A A43G U54C C62G, for which the yeast fitness was no more than 0.5.

For C11U A21U C55A, the yeast fitness was found to be 0.632.

On to C11G A15U C22U A42G, for which the yeast fitness was no more than 0.5.

As for C11U A15C U16C A21G, the yeast fitness is no more than 0.5.
